Screening results from PubChem.
CHOP inhibitor: inhibitors of CHOP induction in ER stress response. CHO-K1 CHOP-promoter luciferase, tunicamycin-induced, 15-18 h. inhibition, % at 10 µM. actives 3.8% (n = 220,000). AID 2732;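 active means compounds that reduced the stress-induced luciferase reporter signal by more than about 70% of percent inhibition, limit read from the data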
UPR XBP1 act: activators of adaptive arm of unfolded protein response (XBP1) | CHO-XBP1 luciferase reporter, IRE1-XBP1 UPR activation, luminescence; percent of tunicamycin response, DMSO as zero | activation, % at 20 µM | actives 0.33% (n = 330,000);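 active means versus positive control, 20 µM dose yields 30% or more activation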
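Material – CHO cell line with stable XBP1 luciferase reporter · Buffer or medium – F12 plus 10% FBS · Compound – single point, 20 µM final compound, 1% DMSO · Schedule – 16-18 h cell attachment at 37 °C, then 6 h compound exposure · Signal – Steady-Glo luminescence read · Benchmarks – high control tunicamycin 10 µg/mL final, low control DMSO vehicle only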
CHOP UPR activ: apoptotic UPR (CHOP) activation | CHO-CHOP luciferase reporter, luminescence; percent of tunicamycin response over DMSO baseline | activation, % at 10 µM | actives 0.34% (n = 330,000) | AID 449763;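 active means at 10 µM dose, activation of 40% or more, normalized to positive control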
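Test system: CHO-CHOP cells, stable luciferase reporter of PERK-eIF2a-CHOP signalling | Quantity: 500 CHO-CHOP cells per well | Buffer or medium: F12 plus 10% serum | Compound dosing: 10 µM single point, 0.5% DMSO | Schedule: 6 h compound treatment, 37 °C | Signal: Luciferase luminescence | Control set: Tunicamycin high control, DMSO low control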
VLA-4 inh: inhibition in a human VLA-4 binding assay | inhibition, % (about 7 µM as worked out from the volumes in the protocol) | VLA-4 expressing cells, ligand binding flow cytometry | P13612 | actives 0.2% (n = 330,000) | AID 2557; in the data active means inhibition above about 50%
Beta2AR agonist: agonists of human beta-2 adrenergic receptor inducing internalization. Am2.2-beta2AR cells, FAP receptor internalization, flow cytometry. response, % (concentration not given with the values). actives 0.43% (n = 340,000);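 active means response above a set limit, near 3 SD of response in nonfluorescent compounds, cut at about 42% in these data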
Target sequence (P07550 whole entry, looked up): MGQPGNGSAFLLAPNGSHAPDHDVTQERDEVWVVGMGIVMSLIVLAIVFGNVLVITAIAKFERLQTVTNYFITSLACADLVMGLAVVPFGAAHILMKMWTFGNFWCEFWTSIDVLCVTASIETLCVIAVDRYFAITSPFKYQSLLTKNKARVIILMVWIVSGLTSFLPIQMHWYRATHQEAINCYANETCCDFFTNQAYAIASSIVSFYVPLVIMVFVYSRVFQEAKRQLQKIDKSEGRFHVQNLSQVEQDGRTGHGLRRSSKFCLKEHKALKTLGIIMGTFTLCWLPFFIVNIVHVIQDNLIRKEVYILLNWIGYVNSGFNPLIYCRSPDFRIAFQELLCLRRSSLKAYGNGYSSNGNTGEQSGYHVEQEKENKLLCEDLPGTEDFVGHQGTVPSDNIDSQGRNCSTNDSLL
Numbers stand for hits; – = inactive; · = not tested or not shown. The full list was thinned out, with hits kept by preference.

SMILES | CHOP inhibitor | UPR XBP1 act | CHOP UPR activ | VLA-4 inh | Beta2AR agonist
O=C(c1ccccc1F)N1CCN(C(=O)C(c2ccccc2)c2ccccc2)CC1 | · | – | – | – | –
Cc1ccccc1/C=C1\OC(=O)c2ccccc21 | 87 | – | – | – | –
N#C/C(=C\c1ccco1)C(=O)NCc1ccccc1 | – | – | – | – | –
CC(=O)N(CCN(C(C)=O)c1ccccc1)c1ccccc1 | – | – | – | – | –
CO/N=C/c1ccc(N2CCN(C(=O)c3ccc(C)cc3)CC2)c([N+](=O)[O-])c1 | 72.5 | – | – | – | –
CCn1cc(C(=O)NCc2ccc(OC)cc2)c(=O)c2ccc(C)nc21 | · | – | – | – | –
O=S(=O)(Nc1cc(Sc2cccc3cccnc23)c(O)c2ccccc12)c1ccccc1 | 101.0 | · | · | · | ·
CCn1cc(CNC(=O)C2CCC(=O)N(Cc3ccc(Cl)cc3)C2)cn1 (centres undefined) | · | – | – | – | –
COc1ccc(O)c(/C=N/NC(=O)c2ccc(CSc3nc(C)cc(C)n3)cc2)c1 | 71 | – | – | – | –
COc1ccc(-c2cc(-c3ccccc3)c(C#N)c(S(C)=O)n2)cc1 (centres undefined) | – | – | – | – | 44
COc1ccc(CNC(=O)c2cccnc2)cc1 | · | – | – | – | –
CCOC(=O)C1=C(C)NC(C)=C(C(=O)OCC)C1c1ccccc1/C=C/C(=O)OC(C)(C)C | · | 39.0 | – | – | ·
CCCCOC(=O)c1ccc(O)cc1 | – | – | – | – | –
CCC(C)N(C(=O)CSc1nc(-c2cccs2)nc2ccccc12)C1CCS(=O)(=O)C1 (centres undefined) | · | · | · | · | –
COc1ccc(S(=O)(=O)N(C)c2nc3ccccc3n3c(CC(C)C)nnc23)cc1 | · | – | – | – | –
O=C(c1cccs1)N1N=C(c2ccc(O)cc2)CC1c1ccccc1 (centres undefined) | – | – | – | – | –
CCOC(=O)c1c(-c2ccccc2)csc1NC(=O)C1CCCO1 (centres undefined) | 83 | – | – | – | –
O=C(O)/C=C/c1cnc2ccccc2c1 | – | – | – | – | –
CCCOc1ccc(-c2nnn(CC(=O)c3c[nH]c4ccccc34)n2)cc1 | 85 | – | – | – | –
Cc1ccc(C(=O)CSc2nc3ccccc3c(=O)[nH]2)cc1 | – | – | – | – | –
Nc1ccc2nc(COc3ccccc3)[nH]c2c1 | · | – | – | – | –
Fc1ccc(-n2nnc(-c3cnc4ccccc4c3)n2)cc1 | 72 | – | – | – | ·
COc1ccc(NC(=O)C2CCCNC2)cc1OCC(C)C (centres undefined) | 77 | – | – | – | –
CC(C)(C)c1cc(CCC(=O)NNC(=S)NC(=O)c2ccccc2)cc(C(C)(C)C)c1O | 109 | – | – | – | –
COc1ccc2[nH]c(C)c(CCN(Cc3cccs3)C(=S)Nc3ccc(F)cc3)c2c1 | 78 | – | – | – | –
SMILES | CHOP inhibitor | UPR XBP1 act | CHOP UPR activ | VLA-4 inh | Beta2AR agonist
COc1ccc(CNC(=O)[C@H](Cc2ccccc2)NC(=O)C2CCNCC2)cc1 | · | – | – | – | –
COc1cc(Cl)c(C)cc1NC(=O)CSc1ccc(C)cc1 | 74 | – | – | – | –
CCc1ccc(O)c(N=Cc2cccc(C)c2O)c1 | 76 | – | – | – | –
CC(=O)N1c2ccc(Cl)cc2C2C=CCC2C1c1cccc2ccccc12 (centres undefined) | 84.7 | · | · | – | –
COc1cccc2cc(C(=O)OCc3ccccc3)c(=O)oc12 | · | – | – | – | –
O=[N+]([O-])c1ccc(-c2ccc(/C=N/c3c(-c4ccco4)nc4ccccn34)o2)cc1 | – | – | – | – | –
CCC[C@@H](CN[C@@H](CNC)C(C)C)NCCCCc1ccccc1 | · | – | – | – | –
CCOc1ccccc1C(=O)Nc1nnc(C(C)C)s1 | 75.7 | – | – | – | –
CCOC(=O)c1c(-c2ccc(-c3ccccc3)cc2)csc1NC(=O)C1C2CCC(O2)C1C(=O)O (centres undefined) | 88 | – | – | – | –
Cc1ccc(-c2nc3cc(N)ccc3o2)c(C)c1 | – | – | – | – | –
CC1=C(C)/C(=N/OC(=O)c2cccc([N+](=O)[O-])c2)C=CC1=O | 92 | – | – | – | –
Oc1ccc(/C=N/N=C(c2ccccc2)c2ccccc2)c(O)c1O | 70 | · | · | – | –
CCOC(=O)c1c(NC(=S)NC)sc2c1CC(C)(C)SC2 | 95 | – | – | – | –
Cc1cccc(NC(=O)N2CCC(c3nc4ccccc4o3)CC2)c1 | – | – | – | – | –
O=C1OCC2OC(O)C(O)C(O)C2OC(=O)c2cc(O)c(O)c(O)c2-c2c(O)c(O)c3oc(=O)c4c(c(O)c(O)c5oc(=O)c2c3c54)-c2c1cc(O)c(O)c2O (centres undefined) | – | · | · | · | ·
CCOc1ccc(-c2ccc(/C=C3/C(=N)N4C=CSC4=NC3=O)o2)c([N+](=O)[O-])c1 | 86 | · | · | – | –
O=C(/C(=N/N=C/c1ccc(O)c(O)c1O)c1ccccc1)c1ccccc1 | 72 | – | – | – | –
CN(C)c1ccc(/C=N/N=C/c2ccccc2O)cc1 | 80.6 | – | – | · | –
COc1ccc(Nc2ncnc3ccccc23)c(OC)c1 | – | – | – | – | –
COc1ccc(-n2ncc3c(SCC(=O)N4CCN(c5ccccc5OC)CC4)ncnc32)cc1 | – | – | – | – | –
O=C(c1cccc(S(=O)(=O)N2CCc3ccccc32)c1)N1CCOCC1 | · | – | – | – | –
CCN(CC(=O)Nc1ccccc1C(F)(F)F)C(=O)C1CC(=O)N(Cc2ccccc2)C1 (centres undefined) | · | – | – | – | –
COc1ccccc1C(=O)Nc1ccc(N2CCN(C(C)=O)CC2)cc1 | 77 | – | – | – | –
Cc1ccc(N(CC(=O)Nc2c(C)n(C)n(-c3ccccc3)c2=O)S(C)(=O)=O)c(C)c1 | – | – | – | – | –
COc1ccc(CCC(C)Nc2cccc(C)c2)cc1 (centres undefined) | 82 | – | – | – | –
SMILES | CHOP inhibitor | UPR XBP1 act | CHOP UPR activ | VLA-4 inh | Beta2AR agonist
O=C1CCC2S/C(=C/Nc3ccc(C(F)(F)F)cc3)C(=O)N12 (centres undefined) | 94.9 | – | – | – | –
O=C1C=C(O)CC(c2ccc(Cl)c(Cl)c2)C1 (centres undefined) | – | – | – | – | –
COc1ccc(/C=C/C(=O)Nc2cccc(S(=O)(=O)NC3=NCCCCC3)c2)cc1OC | · | – | – | – | –
Cc1nc(NC(=O)CCc2ccccc2)ccc1Br | 80 | – | – | – | –
CCN(CC(=O)NCc1ccc(F)cc1)C(=O)c1ccc(COc2ccccc2)cc1 | · | – | – | – | –
Cc1cccc(CN(CC(=O)N/N=C/c2cccs2)S(=O)(=O)c2ccc(Cl)cc2)c1 | 78 | – | – | – | –
